Rows were chosen to be rich in hits. Some 1.5% of all compounds tested hit in one or more screens of this group.
Hck-Nef inh: inhibitors of human Hck kinase activated by Nef | Recombinant Hck-YEEI plus Nef, Z-Lyte FRET kinase assay | inhibition, % at 20 µM | 220,000 compounds, 0.68% hits | AID 463187;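 active means Hck-Nef kinase inhibition above about 50%, limit read from the data; inactive means inhibition below that limit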;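 further: 0% = DMSO with Hck plus Nef and 100% = Hck alone without Nef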
Target sequence (P08631 whole entry, looked up): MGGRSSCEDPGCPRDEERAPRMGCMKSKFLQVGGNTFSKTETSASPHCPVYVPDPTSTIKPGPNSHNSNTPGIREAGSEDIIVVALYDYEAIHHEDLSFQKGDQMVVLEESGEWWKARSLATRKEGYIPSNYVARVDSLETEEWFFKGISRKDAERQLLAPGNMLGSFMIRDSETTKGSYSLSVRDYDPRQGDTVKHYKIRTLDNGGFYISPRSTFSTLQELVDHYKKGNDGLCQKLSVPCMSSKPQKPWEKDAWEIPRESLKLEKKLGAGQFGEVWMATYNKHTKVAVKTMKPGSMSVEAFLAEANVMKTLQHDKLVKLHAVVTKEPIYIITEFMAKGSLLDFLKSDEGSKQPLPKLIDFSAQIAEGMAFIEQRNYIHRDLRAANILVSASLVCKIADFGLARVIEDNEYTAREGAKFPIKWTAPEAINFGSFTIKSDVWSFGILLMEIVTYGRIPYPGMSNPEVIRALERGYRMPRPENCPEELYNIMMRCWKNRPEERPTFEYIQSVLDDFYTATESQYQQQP
Runt-SMMHC FRET: inhibitors of human RUNX1 Runt domain binding to CBFb-SMMHC | inhibition, % at 20 µM | Q01196+Q13951 | Cerulean-Runt/Venus-CBFb-SMMHC FRET ratio 530/480, 1 h | 220,000 compounds, 0.74% hits;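 active means mean inhibition across duplicate retests at 20 µM reaching about 50%, limit read from the data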;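 further: 0% = DMSO wells and 100% = wells with excess untagged CBFb-SMMHC; inhibitors lower the FRET ratio by blocking Runt binding to CBFb-SMMHC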
Runt-CBFb FRET: inhibitors of human RUNX1 Runt domain binding to CBFb; Q01196+Q13951; Cerulean-Runt/Venus-CBFb FRET ratio 530/480, 1 h; inhibition, % at 20 µM; 220,000 compounds, 0.46% hits;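 active means inhibition over about 50% at 20 µM in the single-dose screen, limit read from the data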;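 further: 0% = DMSO wells and 100% = excess unlabeled CBFb competitor control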
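test system = Cerulean-Runt domain fusion protein, energy donor | probe or stimulus = Venus-CBFb binding partner, 100 nM | incubation = two 1 h room-temperature incubations shielded from light | detection = fluorescence energy transfer, 422 nm excitation, 530/480 nm emission | measure = loss of energy transfer signal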
RanGTP-Impb inh: disruptors of Ran-importin-beta complex formation – biochemical, FRET, CFP-Ran, YFP-importin-beta, homogeneous, primary screen. cell-free CFP-Ran/YFP-importin-beta FRET ratio. inhibition, % (no concentration beside the values). 300,000 compounds, 1.1% hits. AID 2216;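 active means more than half of the replicate wells show a fall in the fluorescence ratio signal beyond about 16%, limit read from the data, passing the limit was not always enough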;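 further: 0% = DMSO wells and 100% = Ran loaded with GDP instead of GTP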
CaV13 ICDI inh: Primary screen for inhibitors of IQ motif and Ca2+-dependent inactivation inhibitor domain binding in CACNA1D, Förster resonance energy transfer in living cells, …. HEK cells, CFP/YFP FRET ICDI-IQ, plate reader, 10 min; percent FRET-ratio fall versus neutral wells. inhibition, % at 12.3 µM. 340,000 compounds, 0.098% hits. AID 743397;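 active means mean replicate inhibition of at least 30% and at least 1% of replicates passing that level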;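 further: 0% = median of the neutral control wells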
Active calls of the source: *; ? = inconclusive; · = not tested or not shown; + = active, no number.

SMILES	Hck-Nef inh	Runt-SMMHC FRET	Runt-CBFb FRET	RanGTP-Impb inh	CaV13 ICDI inh
O=C(c1cccs1)N1CCC(c2nc3c(nnn3Cc3ccccc3Cl)c(=O)[nH]2)CC1	·	·	·	-3	-6
CCn1nc(NC(=O)c2ccncc2)c2cc3ccc(C)cc3nc21	4	8	8	24*	-7
Cc1ccsc1/C=C(\C#N)C(=O)NC1CCS(=O)(=O)C1 (centres undefined)	31	0	-1	9	-5
CC(=O)N1CCc2[nH]c3ccccc3c2C1	-3	-19	-11	38*	-5
COc1cc(-c2nnc(SCc3cc(=O)oc4cc(O)c(O)cc34)o2)cc(OC)c1OC	11	59*	67*	9	-7
CC(C)OP(=O)(CCP(=O)(OC(C)C)OC(C)C)OC(C)C	9	-4	-1	0	1
Cn1cc(CN2CCCC(C(=O)Nc3ccc(-c4cccc(F)c4)cc3)C2)cn1 (centres undefined)	·	·	·	-2	-3
COc1cccc(-n2cc(CNCc3cn(C)nc3-c3ccccc3F)cn2)c1	-6	-2	0	64*	1
CCOC(=O)C1=CN(Cc2ccc(OC)cc2)C=C(C(=O)OCC)C1c1cccs1	58*	26	9	3	-5
O=c1oc2ccc3ccccc3c2cc1-c1nc2ccccc2o1	0	·	·	126*	·
O=C(NNc1c2ccccc2nc2ccccc12)c1ccccc1O	58*	48	14	·	-3
OCCCc1nc2n(n1)C(c1cccs1)C=C(c1ccccc1)N2 (centres undefined)	2	-137	-4	-54	·
COC(=O)C1Sc2[nH]c(=O)sc2C2c3ccccc3OC(=O)C12 (centres undefined)	-1	-4	17	60*	-5
Cc1ccc(C(=O)Nc2ccnc(-c3cccnc3)n2)cc1	36	0	-3	5	-6
COCc1cc(C)nc(SCC[N+](C)(C)CC(=O)Nc2cccc(C(F)(F)F)c2)c1C#N	29	0	-2	-3	0
O=C(O)C1Sc2[nH]c(=O)sc2C2c3cc(Br)ccc3OC(=O)C12 (centres undefined)	7	-11	33	?	-2
CN(C)c1ccc(-c2ccc3c(=O)c4ccccc4n(C)c3c2)cn1	·	·	·	19*	-21
CN1CC=C2C(C#N)=C(N)C(C#N)(C#N)C(Cc3ccccc3)C2C1 (centres undefined)	13	78*	110*	100*	2
CCOC(=O)c1sc2nc(C)nc(NC3CCC(O)CC3)c2c1C (centres undefined)	·	·	·	-2	-2
COC(=O)C1(C(=O)OC)C[C@H](/C=C/c2ccccc2)N(Cc2ccccc2OC)[C@@H]1c1ccccc1	·	·	·	·	-3
CCOC(=O)c1c(NC(C)=O)sc2c1CCN(Cc1ccccc1)C2	·	·	·	87*	-4
CCCCn1c(N)c(N(CCOC)C(=O)CN2C(=O)c3ccccc3C2=O)c(=O)[nH]c1=O	·	·	·	6	-3
NS(=O)(=O)c1ccc(N=Nc2ccc(O)c3ncccc23)cc1	·	·	·	-5	-4
Cc1ccc(-c2csc(NC(=O)c3cccc(C)c3)c2C(=O)O)cc1	·	·	·	0	-5
CC1(C)CC(=O)C=C(Nc2ccc(F)cc2F)C1	5	2	-2	35*	-3
SMILES	Hck-Nef inh	Runt-SMMHC FRET	Runt-CBFb FRET	RanGTP-Impb inh	CaV13 ICDI inh
CCc1cc2c(=O)nc3n(c2s1)Cc1ccccc1/C3=C(/O)c1ccc(F)cc1	1	58	-74	-110	·
CCOCCCNc1nc2nc3ccc(C)cn3c(=O)c2cc1C(=O)NCC1CCCO1 (centres undefined)	199*	·	·	-1	+
Cc1cccc(N2CCN(C(=S)c3ccc([N+](=O)[O-])cc3)CC2)c1	9	14	46	0	-19
O=C(Nc1ccc(S(=O)(=O)Nc2nccs2)cc1)c1ccccc1OC(F)F	·	·	·	·	-7
CCN1CCN(c2cc(=O)n(-c3cc(Cl)ccc3C)c(=O)[nH]2)CC1	0	-2	0	72*	-4
CCc1cc2c(CN3CCN(CC)CC3)cc(=O)oc2cc1O	22	61*	18	115*	-2
O=c1c(O)c(-c2ccc3c(c2)OCO3)oc2ccccc12	-4	-53	-22	32*	-3

Screens as filed in PubChem BioAssay.
